Data taken from ChEMBL document CHEMBL1671867, “Novel polymyxin derivatives carrying only three positive charges are effective antibacterial agents” (Antimicrob Agents Chemother, 2008).
pIC50: −log10 of the molar value. In brackets after ≈: the same amount, converted by molar mass.

Columns and labels:
[1] = Inhibition of [3H]gentamicin binding to brush border membrane of renal cortex
Procedure, shortened: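 Brush border membrane vesicles prepared from male albino rat renal cortex by Mg2+-EGTA precipitation. Incubated with 20 μM [3H]gentamicin in 10 mM HEPES pH 7.5 with 300 mM mannitol, with or without compound, 60 min at 4°C. Then filtered, washed, and bound radioactivity counted by scintillation. IC50 fitted with the Hill equation.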

V79 = assay: Cytotoxicity against chinese hamster V79 cells at […] to 128 ug/ml after 24 hrs; assay type: cell-based, Cricetulus griseus; details: v79, 24 h
Escherichia coli [2] = assay: Antibacterial activity against Escherichia coli ATCC […] by CLSI M7-A7 agar dilution method; assay type: functional
Escherichia coli [3] = assay: Antibacterial activity against Escherichia coli IH3080 assessed as growth inhibition at 10 ug after 18 hrs by […] in presence of 1 ug/ml rifampin; assay type: functional
Escherichia coli [4] = assay: Antibacterial activity against Escherichia coli IH3080 assessed as growth inhibition at 10 ug after 18 hrs by […]; assay type: functional
Escherichia coli [5] = assay: Antibacterial activity against Escherichia coli IH3080 assessed as reduction in bacterial count at 2 ug/ml using 2 day old compound stock solution; assay type: functional; parameters: scale not given: the % may be the effect or the level left
Candida albicans = assay: Antibacterial activity against Candida albicans ATCC 28366 by CLSI M7-A7 agar dilution method; assay type: functional
Staphylococcus aureus = assay: Antibacterial activity against Staphylococcus aureus ATCC 25923 by CLSI M7-A7 agar dilution method; assay type: functional
Procedure, shortened: (§1)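 Agar dilution on Mueller-Hinton agar with test substance at 0.25 to 32 μg/ml in twofold steps. Spots of about 10^4 CFU applied with a multipoint inoculator.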

Escherichia coli [6] = assay: Antibacterial activity against Escherichia coli SC 9253 by CLSI M7-A7 agar dilution method; assay type: functional; procedure, shortened: as §1
Escherichia coli [7] = assay: Antibacterial activity against Escherichia coli SC 9252 by CLSI M7-A7 agar dilution method; assay type: functional
Pseudomonas aeruginosa = assay: Antibacterial activity against Pseudomonas aeruginosa ATCC 27853 by CLSI M7-A7 agar dilution method; assay type: functional; procedure, shortened: as §1
Acinetobacter baumannii [8] = assay: Antibacterial activity against Acinetobacter baumannii by CLSI M7-A7 agar dilution method; assay type: functional
Serratia marcescens = assay: Antibacterial activity against Serratia marcescens ATCC 8100 by CLSI M7-A7 agar dilution method; assay type: functional; procedure, shortened: as §1
Acinetobacter baumannii [9] = assay: Antibacterial activity against Acinetobacter baumannii ATCC 19606 by CLSI M7-A7 agar dilution method; assay type: functional
Citrobacter freundii = assay: Antibacterial activity against Citrobacter freundii ATCC 8090 by CLSI M7-A7 agar dilution method; assay type: functional
Enterobacter cloacae [10] = assay: Antibacterial activity against Enterobacter cloacae by CLSI M7-A7 agar dilution method; assay type: functional
Enterobacter cloacae [11] = assay: Antibacterial activity against Enterobacter cloacae CCUG52947 by CLSI M7-A7 agar dilution method; assay type: functional
Enterobacter cloacae [12] = assay: Antibacterial activity against Enterobacter cloacae ATCC 23355 by CLSI M7-A7 agar dilution method; assay type: functional
Klebsiella oxytoca [13] = assay: Antibacterial activity against Klebsiella oxytoca CCUG51683 by CLSI M7-A7 agar dilution method; assay type: functional; procedure, shortened: as §1
Klebsiella oxytoca [14] = assay: Antibacterial activity against Klebsiella oxytoca ATCC 13182 by CLSI M7-A7 agar dilution method; assay type: functional; procedure, shortened: as §1
Klebsiella pneumoniae [15] = assay: Antibacterial activity against Klebsiella pneumoniae by CLSI M7-A7 agar dilution method; assay type: functional; procedure, shortened: as §1
Escherichia coli [16] = assay: Antibacterial activity against Escherichia coli by CLSI M7-A7 agar dilution method; assay type: functional; procedure, shortened: as §1
Klebsiella pneumoniae [17] = assay: Antibacterial activity against Klebsiella pneumoniae CCUG45421 by CLSI M7-A7 agar dilution method; assay type: functional; procedure, shortened: as §1
Escherichia coli [18] = assay: Antibacterial activity against Escherichia coli IH3080 by CLSI M7-A7 agar dilution method; assay type: functional

With `CCCCCCCC(=O)N[C@H](C(=O)N[C@H](CO)C(=O)N[C@H]1CCNC(=O)[C@H]([C@@H](C)O)NC(=O)[C@H](CCN)NC(=O)[C@H](CCN)NC(=O)[C@H](CC(C)C)NC(=O)[C@@H](Cc2ccccc2)NC(=O)[C@H](CCN)NC1=O)[C@@H](C)O` [listing 1 of 2 here] the pIC50 [1] was 3.58 and the Activity (V79) was “Non-toxic”.
For `CCCCCCCC(=O)N[C@H](C(=O)N[C@H](CO)C(=O)N[C@H]1CCNC(=O)[C@H]([C@@H](C)O)NC(=O)[C@H](CCN)NC(=O)[C@H](CCN)NC(=O)[C@H](CC(C)C)NC(=O)[C@@H](Cc2ccccc2)NC(=O)[C@H](CCN)NC1=O)[C@@H](C)O` [listing 2 of 2 here], the MIC (Escherichia coli [2]) was 1 mg/L (≈ 0.929 µM), the “inhibition zone (IZ)” value (Escherichia coli [3]) was 214 mm2 and the “inhibition zone (IZ)” value (Escherichia coli [4]) was 171 mm2. For the same molecule, the Activity (Escherichia coli [5]) was 98%, the MIC (Candida albicans) was over 32 mg/L and the MIC (Staphylococcus aureus) was over 32 mg/L. For the same molecule, the MIC (Escherichia coli [6]) was over 32 mg/L, the MIC (Escherichia coli [7]) was 32 mg/L (≈ 29.7 µM) and the MIC (Pseudomonas aeruginosa) was 8 mg/L (≈ 7.43 µM). For the same molecule, the MIC (Acinetobacter baumannii [8]) was 4 mg/L (≈ 3.72 µM), the MIC (Serratia marcescens) was over 32 mg/L and the MIC (Acinetobacter baumannii [9]) was 8 mg/L (≈ 7.43 µM). It also gave an MIC (Citrobacter freundii) of 2 mg/L (≈ 1.86 µM), an MIC (Enterobacter cloacae [10]) of 2 mg/L (≈ 1.86 µM) and an MIC (Enterobacter cloacae [11]) of 2 mg/L (≈ 1.86 µM). It also gave an MIC (Enterobacter cloacae [12]) of 2 mg/L (≈ 1.86 µM), an MIC (Klebsiella oxytoca [13]) of 2 mg/L (≈ 1.86 µM) and an MIC (Klebsiella oxytoca [14]) of 2 mg/L (≈ 1.86 µM). For the same molecule, the MIC (Klebsiella pneumoniae [15]) was 1 mg/L (≈ 0.929 µM), the MIC (Escherichia coli [16]) was 0.5 mg/L (≈ 0.465 µM) and the MIC (Klebsiella pneumoniae [17]) was 4 mg/L (≈ 3.72 µM). For the same molecule, the MIC (Escherichia coli [18]) was 1 mg/L (≈ 0.929 µM).
In the case of `CCCCCCCC(=O)N[C@H](C(=O)N[C@H](CO)C(=O)N[C@H]1CCNC(=O)[C@H]([C@@H](C)O)NC(=O)[C@H](CCN)NC(=O)[C@H](CCN)NC(=O)[C@H](CC(C)C)NC(=O)[C@@H](Cc2ccccc2)NC(=O)[C@H](CCN)NC1=O)[C@@H](C)O.CS(=O)(=O)[O-].[Na+]`, the Activity (Escherichia coli [5]) was 90%.
